MT stabilizer: microtubule stabilizers in HeLa cells, primary screen, imaging, high-content imaging; HeLa tubulin immunostaining HCS, 24 h; share of cells brighter than vehicle mean+2SD; 200,000 compounds, 0.83% hits; AID 2205, 2009; % tubulin-high responders, % at 10 µM;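 active = plate Z-score above 3 for both tubulin-high and condensed-nucleus cell shares, with cell loss under 80%, at 10 µM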;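 also: anti alpha tubulin signal scored within the nucleus-defined area of each cell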
b-catenin transl: modulators of beta-catenin nuclear translocation, primary screen, imaging, HeLa cells, immunofluorescence, high-content | nuclear translocation activity, % at 5 µM | 190,000 compounds, 0.3% hits;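 active = nuclear translocation activity above 50% at 5 µM, with a well cell count of 50 or more; inconclusive = wells under 50 cells across six images, flagged as toxic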;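 also: per-cell ratio of nuclear to cytoplasmic median beta-catenin stain intensity; plate controls were DMSO negative control for no effect and GSK-3 inhibitor IX positive control for full effect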
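Assay system: human HeLa cells, native beta-catenin; doses: 5 µM primary, 0.02–20 µM confirmation; incubation: compound treatment 24 h, 37°C, 5% CO2; technique: fluorescence imaging of beta-catenin antibody stain plus DAPI; measure: % activation, nuclear-to-cytoplasmic median beta-catenin signal ratio per cell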
ROMK primary: ROMK potassium channel modulators, primary screen, cell-based, thallium flux, MLSMR library | B-score at 10 µM | Tet-inducible ROMK, thallium flux fluorescence; actives lie on both sides | 130,000 compounds, 2% hits;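 active = signal ratio slope over the read window, or its plate-corrected B-score, at least 3 SD from the plate mean, either direction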;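 also: B-score of the F/F0 ratio slope over 7 to 12 s after thallium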
Target sequence (P48048 whole entry, looked up): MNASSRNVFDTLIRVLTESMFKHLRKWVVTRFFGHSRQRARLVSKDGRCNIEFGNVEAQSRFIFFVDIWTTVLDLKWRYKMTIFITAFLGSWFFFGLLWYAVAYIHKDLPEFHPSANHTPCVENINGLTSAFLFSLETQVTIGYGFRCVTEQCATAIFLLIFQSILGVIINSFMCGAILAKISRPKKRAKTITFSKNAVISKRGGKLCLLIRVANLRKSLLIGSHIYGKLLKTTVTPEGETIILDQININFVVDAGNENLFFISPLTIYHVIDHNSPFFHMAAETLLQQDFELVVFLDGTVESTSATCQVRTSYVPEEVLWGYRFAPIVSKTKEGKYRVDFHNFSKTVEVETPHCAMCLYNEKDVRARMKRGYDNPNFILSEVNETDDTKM
ROMK retest: ROMK channel modulator hit retest, confirmation, cell-based, thallium flux, duplicate, resupplied hits. shares compounds with ROMK primary. fluorescence ratio; active compounds read low. 3,000 compounds, 54% hits. normalized thallium flux (F/F0 slope) at 10 µM;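 active = Flux at 10 µM at least 3 SD below or above vehicle control mean in one or both replicates; inconclusive = no clear call, values can overlap the other calls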
The depositor's hits bear a star; ? = inconclusive; . = no result shown. In the library only some 1.9% were active in any assay of this set; here they are far more common.

SMILES	MT stabilizer	b-catenin transl	ROMK primary	ROMK retest
CCCc1nc(SCC(=O)N2CCC(Cc3ccccc3)CC2)c2c(=O)n(C)c(=O)n(C)c2n1	3	-2	.	?
Cc1ccc(NC(=O)C2(NC(=O)c3ccccn3)CCCCC2)cc1Br	9	0	.	.
N#C/C(=C\c1ccccn1)c1nc2ccccc2s1	4	4	-5.7*	0.032*
CCOc1ccc(-n2c(COc3ccc(C)cc3)nnc2SCC(N)=O)cc1	4	3	1.1	.
Cc1ccc(C)c(N/C(N)=N/c2nc(C)cc(C)n2)c1	1	0	.	.
CCCc1c(O)c2ccccc2n(-c2ccccc2)c1=O	3	.	.	.
Cc1nc2nc(-c3ccc(Cl)cc3)cn2nc1C	2	-1	-0.26	.
C=CCNC(=O)c1ccccc1NC(=O)Cc1ccccc1[N+](=O)[O-]	5	3	.	.
O=C(C1CCN(Cc2ccccc2)CC1)N1CCCC1	2	1	.	0.074
O=C(CSc1ncc(-c2ccccc2)nn1)NCc1ccco1	3	.	.	.
CN1CCN(S(=O)(=O)c2cccc(C(=O)N(c3ccccn3)C3CCCCC3)c2)CC1	3	-5	-0.45	.
COc1cccc2cc(C(=O)OCC(=O)NCc3ccc4c(c3)OCO4)c(=O)oc12	.	0	.	.
Cc1ccc(Cn2c(CN3CCN(C(=O)c4ccco4)CC3)nc3c2c(=O)n(C)c(=O)n3C)cc1	4	.	2.6*	0.092
C=CCn1c(=O)/c(=C/c2ccc(Cl)cc2)s/c1=C(/C#N)c1nnc2n1CCCCC2	4	-2	.	.
O=C(Cc1cccs1)N(Cc1cccs1)C1(C(=O)NC2CCCC2)CCCCC1	2	1	-1.5	.
CC1CCCC(NCC(=O)Nc2ccc(C(N)=O)cc2)C1C (configuration not stated)	2	-5	-0.34	.
O=C(NNC(=O)c1csc(-c2cccnc2)n1)c1ccccc1	.	0	-0.9	.
NC(=O)C1CCN(C(=O)CSc2nc3c(c(-c4ccccc4)n2)CCCC3)CC1	6	.	0.23	.
Cc1ccccc1Cn1c(=N)n(CC(O)c2ccco2)c2ccccc21 (configuration not stated)	2	0	.	.
Cc1c(-c2cc(C(=O)O)on2)cnn1C	3	-2	-0.24	.
O=C(CN(c1cccc(Cl)c1)S(=O)(=O)c1ccc(Cl)cc1)N1CCc2ccccc2C1	3	-1	0.15	.
O=c1[nH]ncc(N/N=C\c2cccs2)c1Cl	6	4	-0.17	.
Cn1c(SCC(=O)NNC(=O)Cc2ccccc2)nc2ccccc2c1=O	2	-5	-0.28	.
O=S(=O)(Nc1nc2ccccc2s1)c1ccc(Br)s1	4	.	-3.2*	0.053*
Cc1ccc(N2C(=O)[C@@H]3[C@H](C2=O)[C@H]2C=C(C(=O)c4ccccc4)C=CN2[C@@H]3C(=O)c2ccc(Cl)cc2)cc1	2	4	.	0.077
SMILES	MT stabilizer	b-catenin transl	ROMK primary	ROMK retest
CCOc1ccc(CCNC(=O)CCS(=O)(=O)c2ccc(OC)cc2)cc1OCC	2	.	-0.052	.
O=C(Cc1ccc(-n2cccc2)cc1)NCc1cccs1	29*	165*	3.4*	?
CO/N=C/C(=N\Nc1ccc(OC)cc1)C(=O)c1ccc(F)cc1	2	4	0.36	.
COc1ccc(-n2cccc2/C=C/[N+](=O)[O-])cc1	4	9	-5.5*	0.041*
Cc1ccc(-c2nc3c(c(=O)[nH]c(=O)n3CC(C)C)n2CC(C)C)cc1[N+](=O)[O-]	3	-1	-3.6*	0.056*
O=C1CC(c2ccc(OCCCCCOc3ccc(C4CC(=O)NC4=O)cc3)cc2)C(=O)N1 (configuration not stated)	3	1	-3.5*	0.06*
COc1cc(C2C3=C(CC(C)(C)CC3=O)OC3=C2C(=O)CC(C)(C)C3)cc([N+](=O)[O-])c1O	2	-1	0.018	.
Cc1nnc(NC(=O)CSc2ncnc3c2cnn3-c2ccccc2C)s1	2	.	.	.
COc1ccc(NC(=O)Cc2coc3ccc4ccccc4c23)cc1S(=O)(=O)N1CCOCC1	3	1	.	.
O=c1[nH]c(SCc2n[nH]c(=S)n2-c2ccccc2)nc2sc3c(c12)CCC3	2	.	1.1	.
CC(=O)N/C(=C\c1ccc(Br)s1)C(=O)O	3	-2	0.31	.
Cc1nc(N)nc(N)c1/C=C/C(C)(C)c1ccc(Cl)cc1	6	-5	-3.8*	0.064*
C=CCn1c(COc2cccc(C)c2C)nnc1SCC(=O)N1CCN(c2ccccc2)CC1	7	1	.	0.054*
CCCC(c1nnnn1C(C)(C)CC)N(CCCO)Cc1cc2cc(C)cc(C)c2[nH]c1=O (configuration not stated)	5	6	-3.7*	0.055*
CN1C2C=C3C(C#N)=C(N)C(C#N)(C#N)[C@@H](c4cccs4)C3C1CC2 (some centres not stated)	4	2	-1.2	.
COc1ccc(-c2ncncc2-c2csc(C)n2)c(O)c1OC	1	-1	1.4	.
COc1ccc(/C=C(/NC(=O)c2ccccc2)c2nc3ccccc3[nH]2)cc1OC	2	-1	.	.
Cc1cccc(-c2nc(CN3CCCC(C(=O)NC4CCCCCC4)C3)c(C)o2)c1 (configuration not stated)	4	.	-3.5*	0.062*
COC(=O)C1CCN(C(=O)CSc2ccccc2)CC1	3	-3	-0.39	0.072
O=C(NCC1CCCO1)c1ccc(CNS(=O)(=O)c2cccc(Cl)c2)cc1 (configuration not stated)	3	1	0.4	.
CCOc1ccc2c(c1)C(C)=CC(C)(C)N2S(=O)(=O)c1ccc(C)cc1	6	44	-0.3	.
CCc1cc(C(=O)N/N=C/c2c(C)[nH]c3ccccc23)cs1	5	8	-1.8	.
O=C(CCn1c(=O)oc2ccccc21)N1CCN(C(c2ccccc2)c2ccccc2)CC1	4	-7	-2.8*	0.059*
CCCc1cc(C(=O)Nc2ccc(F)cc2F)no1	6	.	.	.
CC(C)(C)NC(=O)COC(=O)c1snc(C(=O)NC2CCCCC2)c1N	2	.	-3.8*	0.072
SMILES	MT stabilizer	b-catenin transl	ROMK primary	ROMK retest
Cc1nnsc1-c1c(C(=O)N2CCOCC2)c(C)nn1-c1ccc(Cl)cc1	.	0	.	.
CN1C(=O)N(C)c2ccc(C=O)c3cccc1c23	20	0	-3.4*	0.068*
CC(C)CC(=O)N1CC(C)N(C(=O)CC(C)C)CC1C (configuration not stated)	2	-2	1.1	.
COC(=O)[C@@H]1C[C@@]2(O)[C@@H](O)[C@@H](O)[C@@H](O)C[C@H]2N1Cc1ccc(C(F)(F)F)cc1	.	-1	.	0.072
Cc1cccc(CN2CCC(CNC(=O)CSc3cc(=O)n(C)c4cc(Cl)ccc34)CC2)c1	.	0	.	.
CN(C)C(=S)c1ccccc1	.	-1	.	0.074
CC1=NN(c2ccccc2)C(=O)/C1=C\c1cn(-c2ccccc2)nc1C	3	-2	0.47	.

Screening data as filed in PubChem.
